Source: PubChem BioAssay
PfM18AAP inh-1: PfM18AAP enzyme inhibition. inhibition, % at 7.35 µM. AID 1822. recombinant PfM18AAP, H-Glu-NHMec fluorogenic cleavage. actives 1.2% (n = 290,000);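 active = inhibition above the campaign mean inhibition over all tested compounds plus 3 SD, cut at about 28% in these data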;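 also: 0% = plate median of test compound wells and 100% = 2 mM ZnCl2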
RBBP9 inh: inhibitors of human serine hydrolase RBBP9 | O75884 | recombinant RBBP9, FP-Rh probe fluorescence polarization | inhibition, % at 7.94 µM | actives 0.2% (n = 220,000);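 active = inhibition above the campaign mean of all tested compounds plus 3 SD, cut at about 14% in these data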;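 also: plate controls were DMSO wells with RBBP9 for no effect and wells lacking RBBP9 protein for full effect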
Target sequence (O75884 whole entry, looked up): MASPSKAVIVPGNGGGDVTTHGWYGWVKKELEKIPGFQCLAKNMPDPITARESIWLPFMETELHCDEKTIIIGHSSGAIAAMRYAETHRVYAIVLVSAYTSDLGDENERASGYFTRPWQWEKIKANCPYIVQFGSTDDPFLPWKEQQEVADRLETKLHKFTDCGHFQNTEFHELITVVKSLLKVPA
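Test system: recombinant human RBBP9; Timing: 30 min then 45 min, 25 °C; Detection: fluorescence polarization; Control set: RBBP9 with DMSO as uninhibited control, no-protein wells as full inhibition; Compound dosing: one concentration, 7.94 µM nominal, 0.794% DMSO; Probe or stimulus: FP-Rh activity-based probe, 375 nM before mixing.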
TNF death inh: inhibitors of TNF-alpha induced necroptosis in Jurkat FADD-/- cells; activation (protection from cell death), % at 10 µM; actives 0.068% (n = 220,000); Jurkat FADD-/- TNF necroptosis rescue, ATP luminescence, 24 h; 0 = TNF only, 100 = no-TNF cells;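 active = activation, meaning protection from cell death, of at least 50% relative to plate controls; inactive = activation below 50%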;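 also: necroptosis triggered by 40 ng/mL TNF-alpha added together with compound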
Tb hexokinase: T. brucei hexokinase 1 inhibition; recombinant TbHK1, G6PDH-coupled NADH A340; inhibition, % at 10 µM; actives 0.11% (n = 220,000); AID 1430;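 active = inhibition of 50% or more in the single-dose primary screen; inactive = inhibition below 50%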
Lipid droplet: hepatic lipid droplet formation modulation | AML12 mouse hepatocytes, oleate lipid droplets, BODIPY imaging | inhibition, % at 6.5 µM | actives 0.4% (n = 240,000) | AID 1656;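 active = lipid droplet intensity inhibited by at least 50%, with more than 500 cells counted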
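Assay system: AML12 hepatocytes (mouse); Probe or stimulus: oleic acid at 100 µM to induce lipid droplet formation; Dosing: compound at 6.5 µM only; Schedule: compound with oleate, overnight; Detection: fluorescence imaging, 20x objective, two fields per well; Measure: % inhibition of lipid droplet signal.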
L929 necroptosis: L929 zVAD cell death inhibition | L929 zVAD necroptosis rescue, ATP luminescence, 24 h; with zVAD 60 µM | viability rescue, % at 10 µM | actives 0.38% (n = 220,000);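 active = activation, scaled between plate controls, above about 75%, limit read from the data; inactive = activation under that limit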;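 also: 0% = zVAD with DMSO and 100% = DMSO alone without zVAD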
PfM18AAP inh-2: PfM18AAP inhibition, confirmation. shares compounds with PfM18AAP inh-1. recombinant PfM18AAP, H-Glu-NHMec fluorogenic cleavage. inhibition, % at 7.35 µM. actives 28% (n = 2,400). AID 2170;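 active = mean inhibition over replicate wells above the hit cutoff set for the earlier primary screen, cut at about 29% in these data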;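 also: 0% = median of test compound wells and 100% = 2 mM ZnCl2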
CTSL1 counter: Cathepsin L (human) inhibition, confirmation; shares compounds with PfM18AAP inh-1; purified cathepsin L1, Z-Leu-Arg-MCA fluorescence; inhibition, % at 5.96 µM; 2,400 tested, under 10 active;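 active = average inhibition across replicates above the hit cutoff set in the earlier primary screen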;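 also: 0% = median of test compound wells and 100% = Z-Phe-Ala-diazomethylketone 1 µM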
Target sequence (P07711 whole entry, looked up): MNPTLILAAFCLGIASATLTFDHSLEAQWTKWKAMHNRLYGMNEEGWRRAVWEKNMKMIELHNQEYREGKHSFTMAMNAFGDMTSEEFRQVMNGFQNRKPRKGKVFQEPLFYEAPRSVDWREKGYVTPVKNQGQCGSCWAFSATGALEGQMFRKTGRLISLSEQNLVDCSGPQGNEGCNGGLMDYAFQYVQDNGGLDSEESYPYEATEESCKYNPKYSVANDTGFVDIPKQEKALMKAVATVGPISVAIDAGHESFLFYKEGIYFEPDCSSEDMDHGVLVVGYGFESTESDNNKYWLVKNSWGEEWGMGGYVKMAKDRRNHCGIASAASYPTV
Numbers without * were called inactive; nt = no result shown. Only some compounds are listed: those with a hit (about 2% of all), similar ones and a draw of the others.

SMILES | PfM18AAP inh-1 | RBBP9 inh | TNF death inh | Tb hexokinase | Lipid droplet | L929 necroptosis | PfM18AAP inh-2 | CTSL1 counter
COCc1c(C(=O)N/N=C(/C)c2ccc(OCc3ccccc3)cc2)nnn1-c1nonc1N | -9 | nt | nt | nt | 25 | nt | nt | nt
Cc1cccc(-n2c(=O)c3ccccc3n3c(=S)[nH]nc23)c1C | 40* | nt | nt | nt | 2 | nt | 1 | -7
Cc1[nH]c2ccccc2c1/C=N/NS(=O)(=O)c1ccccc1 | 23 | -2 | 0 | -7 | 1 | 0 | nt | nt
O=C(NCCCN1CCOCC1)c1sc2cc([N+](=O)[O-])ccc2c1Cl | 59* | 4 | 2 | -6 | 4 | 5 | 33* | -3
CC1CC(C)(C)CC2(C1)NC(=S)N(c1ccccc1)N2 (stereo unspecified) | 36* | 2 | 0 | 5 | 16 | -1 | -48 | -14
Fc1ccc(N=c2ssnc2Cl)c(F)c1 | 32* | -7 | -1 | 20 | -25 | 0 | -46 | -1
COc1ccc(C(=O)COc2ccccc2C(=O)Nc2ccccc2)cc1 | -7 | -8 | -1 | -5 | nt | -1 | nt | nt
Cc1ccc(N(CC(=O)NC2CCCC2)C(=O)CNC(=O)c2cccs2)c(C)c1 | 0 | nt | nt | nt | -1 | nt | nt | nt
CCOCC(=O)Nc1nc2ccc(OC)cc2s1 | -2 | -10 | 11 | -2 | 1 | 25 | nt | nt
O=C(NNC(=S)NCc1ccc(Cl)cc1)c1cccnc1 | -1 | nt | nt | nt | -3 | nt | nt | nt
O=C(/C=C/c1cccs1)N1CCN(c2ccc(O)cc2)CC1 | 45* | 0 | -6 | -14 | -3 | -1 | -10 | 5
CSc1ccc(C(=S)N2CCN(Cc3ccccc3)CC2)cc1 | 41* | -6 | 1 | -3 | nt | 0 | 10 | 3
O=C(NNc1nc2cc3c(cc2s1)OCO3)c1ccc(F)cc1 | 42* | -7 | -1 | -1 | -5 | 0 | 6 | -2
COc1ccc(OC)c(NC(=O)NNC(=O)c2cc3occc3[nH]2)c1 | 56* | nt | nt | nt | 3 | nt | 35* | 1
S=c1[nH]c(-c2ccccc2)cn1/N=C/c1cccs1 | 47* | -8 | 1 | -22 | -8 | 1 | 39* | 3
CCC(Sc1nc(N)c(NC(=O)c2ccc(Br)o2)c(=O)[nH]1)C(=O)O (stereo unspecified) | -18 | nt | nt | nt | 11 | nt | nt | nt
COc1ccc(C(O)(C(=O)NNc2ccc(C)cc2)c2cccs2)cc1 (stereo unspecified) | 42* | 4 | -1 | -3 | -10 | 0 | -47 | -1
Cc1cc(SCC(=O)c2ccc(O)c(O)c2)n2nc(C)c(-c3ccccc3)c2n1 | 57* | -6 | -10 | -16 | 0 | 1 | 37* | -5
COc1cc(/C=C/C(=O)O)cc(S(=O)(=O)Nc2ccc(F)cc2)c1OC | -1 | -5 | 1 | 1 | 8 | 1 | nt | nt
COc1ccc2c(-c3ccccc3)cc(N3CCOCC3)nc2c1 | 50* | -10 | -7 | -13 | -3 | 0 | -44 | 6
O=c1[nH]c(=S)[nH]c2c1CN(Cc1ccc(F)cc1)CC2 | 37* | nt | nt | nt | -2 | nt | 9 | 5
COc1cc(C(=O)Nn2cnnc2)ccc1OC(F)F | 45* | nt | nt | nt | 4 | nt | 24 | -2
COc1ccc(C(=O)N2CCN(c3ccccc3)CC2)cc1S(=O)(=O)N1CCCC1 | -3 | nt | nt | nt | -1 | nt | nt | nt
CCC(C)(C(=O)NC1CCCCC1)N(CC1CCCO1)C(=O)CNC(=O)c1ccccc1 (stereo unspecified) | 35* | 11 | 1 | -2 | -7 | -1 | -56 | -2
Cc1cccc(NC(=S)NCCc2ccccc2)n1 | 38* | 1 | -1 | -4 | 0 | -1 | 10 | 1
SMILES | PfM18AAP inh-1 | RBBP9 inh | TNF death inh | Tb hexokinase | Lipid droplet | L929 necroptosis | PfM18AAP inh-2 | CTSL1 counter
CN(Cc1ccco1)S(=O)(=O)c1csc(C(N)=O)c1 | -1 | nt | nt | nt | 6 | nt | nt | nt
O=C(O)COc1ccccc1C(Nc1cccnc1)c1cc(Cl)c2cccnc2c1O (stereo unspecified) | 9 | -2 | 0 | 14 | -13 | 1 | nt | nt
NS(=O)(=O)c1ccc(NC(=S)N2CCN(C(=O)C3CCCO3)CC2)cc1 (stereo unspecified) | 47* | nt | nt | nt | -2 | nt | 1 | 1
CCN(CC)P(=O)(Nc1ccc([N+](=O)[O-])cc1)c1c(C)nn(CCC#N)c1NC(=O)c1ccc(Cl)cc1 (stereo unspecified) | 58* | nt | nt | nt | -8 | nt | 8 | -1
NNC(=O)c1ccc(CSc2n[nH]c(=O)[nH]c2=O)cc1 | 7 | -5 | 1 | -7 | -1 | 1 | nt | nt
COc1cc(-c2nc(=S)[nH][nH]2)cc(OC)c1OC | 35* | -3 | 0 | -7 | 6 | 8 | 26 | -6
COC(=O)C1=C(C)NC(=S)NC1c1ccc(-c2cc(Cl)ccc2Cl)o1 (stereo unspecified) | 36* | -7 | -15 | -4 | -2 | 0 | -55 | 9
NC(=O)COc1cccc2cccnc12 | -7 | 4 | 0 | -2 | 12 | 1 | nt | nt
CCOC(=O)c1cnc2c(C)cccc2c1NCc1ccco1 | 13 | -5 | 0 | -18 | 4 | 1 | nt | nt
O=C(NC1CCCN(CCc2ccccc2)C1)C1CCCC1 (stereo unspecified) | -1 | nt | nt | nt | -3 | nt | nt | nt
FC(F)(F)c1ccccc1NC(=S)Nc1cccc2cnccc12 | 7 | 3 | -2 | -8 | -4 | 0 | nt | nt
COc1cccc(-n2c(=O)c3ccccc3n3c(=S)[nH]nc23)c1 | 36* | nt | nt | nt | -2 | nt | 17 | -2
O=C(NNC(=S)NC(=O)c1cccnc1)c1ccc(Cl)cc1 | 39* | 1 | -5 | -13 | nt | -1 | -17 | 3
O=C(O)CCOc1ccc2c(c1)OCCO2 | 63* | -3 | -1 | 1 | 2 | 0 | -45 | -3
Cc1nnc(SCC(=O)Nc2ccccc2F)n(N)c1=O | 1 | nt | nt | nt | -13 | nt | nt | nt
NC(=O)C1CCN(C(=S)c2ccc(-c3ccc(Br)cc3)o2)CC1 | 49* | -10 | 1 | -8 | -14 | 1 | -13 | 7
O=[N+]([O-])/C=C/c1c(OCc2ccccc2)ccc2ccccc12 | 13 | 5 | -10 | 3 | 3 | 1 | nt | nt
O=c1c2cc3c(=O)n(-c4ccccc4O)c(=O)c3cc2c(=O)n1-c1ccccc1O | 41* | -1 | -1 | -6 | -8 | 0 | -40 | 6
COc1cccc(CNC(=O)CSc2nnc3c(n2)[nH]c2ccc(C)cc23)c1 | -2 | nt | nt | nt | -42 | nt | nt | nt
Cc1ccc(C2CC(=O)NC(SCc3ccccc3)=C2C#N)cc1 (stereo unspecified) | 2 | 0 | 0 | 4 | -6 | -1 | nt | nt
COc1cccc(Nc2nc(C)cc(C)c2C(N)=O)c1 | 0 | nt | nt | nt | -2 | nt | nt | nt
Cc1[nH]nc2c1C(c1cccs1)C(C#N)=C(N)O2 (stereo unspecified) | 35* | 12 | -1 | -21 | 17 | 1 | 21 | -4
CC(=O)Nc1ccc(NC(=O)CSc2nnc(-c3ccco3)o2)cc1 | 4 | -6 | 0 | 2 | 26 | 0 | nt | nt
